Experimental data as given in ChEMBL document CHEMBL5120853, “Tolypocladamide H and the Proposed Tolypocladamide NRPS in Tolypocladium Species” (J Nat Prod, 2022).
“And” between values parts separate entries of the source, which are not always exact repeats. Equal values may be shown once. Square brackets hold non-standard residues; d marks the D form. Peptide text beside a SMILES is read from it. * marks the point of attachment. Bmt = C/C=C/C[C@@H](C)[C@@H](O)[C@H](N)C(=O)O; Decanoyl = CCCCCCCCCC(=O)*; Leu(ol) = CC(C)C[C@H](N)CO; Aib = CC(C)(N)C(=O)O

Legend:
Enterococcus faecium = assay: Antibacterial activity against Enterococcus faecium ATCC BAA-2317 assessed as inhibition of bacterial growth; assay type: functional
Outline: (§1)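 Strains grown in ATCC-recommended media in culture tubes at 37 °C with shaking at 225 rpm for 3–8 h, back-diluted to about 10^6 cfu/mL, and incubated in triplicate in 384-well plates with a dilution series of test agent. DMSO vehicle served as negative control; linezolid (E. faecium) and ampicillin (S. aureus) were positive controls. MIC recorded.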

Staphylococcus aureus = assay: Antibacterial activity against Staphylococcus aureus ATCC 25923 assessed as inhibition of bacterial growth; assay type: functional; outline: as §1
HeLa = assay: Cytotoxicity against human HeLa cells assessed as reduction in cell viability incubated for 72 hrs by CellTiter-Glo luminescent cell viability assay; assay type: functional, cell-based
Outline: (§2)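 HUVECs (primary, limited passages) were kept in medium 200PRF with low serum growth supplement. HeLa and MCF-7 were kept in MEM with Earle's salts, L-glutamine, 10% FBS and 1% pen/strep. Cells were seeded at 5000 (HUVEC), 2000 (HeLa) or 3000 (MCF-7) per well and treated after 18 h for 72 h (final DMSO ≤0.1%). Viability read by ATP luminescence, vehicle = 100%; EC50 derived.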

MCF7 = assay: Cytotoxicity against human MCF7 cells assessed as reduction in cell viability incubated for 72 hrs by CellTiter-Glo luminescent cell viability assay; assay type: functional, cell-based; conditions: MCF7, 72 h; outline: as §2
[1] = Cytotoxicity against HUVEC assessed as reduction in cell viability incubated for 72 hrs by CellTiter-Glo luminescent cell viability assay; assay type: toxicity, cell-based; conditions: human, HUVEC cells; outline: as §2

Structure (SMILES): C/C=C/C[C@@H](C)[C@@H](O)[C@H](NC(=O)[C@@H]1CCCN1C(=O)C(C)(C)NC(=O)CCCCCCCCC)C(=O)NC(C)(C)C(=O)N[C@@H](CCC(N)=O)C(=O)N[C@@H](CCC(N)=O)C(=O)NC(C)(C)C(=O)NC(C)(C)C(=O)N[C@@H](CCC(N)=O)C(=O)N[C@H](C(=O)N[C@H](CO)CC(C)C)C(C)C (Decanoyl-[Aib]P[Bmt][Aib]QQ[Aib][Aib]QV[Leu(ol)])
- MIC (Enterococcus faecium): 22 µg/mL and 16 µM
- MIC (Staphylococcus aureus): 11 µg/mL and 8 µM
- EC50 (HeLa): 30 µM
- EC50 (MCF7): 107 µM
- EC50 at 72 h [1]: 8 µM

Structure (SMILES): CC(=O)NC[C@H]1CN(c2ccc(N3CCOCC3)c(F)c2)C(=O)O1 [LINEZOLID]
- MIC (Enterococcus faecium): 30 µg/mL and 89 µM
